Test results from ChEMBL document CHEMBL1177700, “Discovery of bishomo(hetero)arylpiperazines as novel multifunctional ligands targeting dopamine D(3) and serotonin 5-HT(1A) and 5-HT(2A) receptors” (J Med Chem, 2010).
Active and inactive are the calls of the source. No cut-off for these calls is given here.

Assays:
Mus musculus [1] = assay: Antipsychotic activity in NMRI mouse assessed as inhibition of PCP-induced locomotor activity at 3 mg/kg, ip administered 30 mins prior to testing measured for 60 mins; assay type: functional, organism-based; design: dose 3 mg/kg
Mus musculus [2] = assay: Antipsychotic activity in ip dosed NMRI mouse assessed as reduction in spontaneous exploratory locomotor activity administered 30 mins prior to testing measured for 60 mins; assay type: functional
Mus musculus [3] = assay: Antipsychotic activity in NMRI mouse assessed as reduction of PCP-induced locomotor activity at 10 mg/kg, ip administered 30 mins prior to testing measured for 60 mins; assay type: functional, organism-based; design: dose 10 mg/kg
D(1A) dopamine receptor = D(1A) dopamine receptor (Rattus norvegicus, UniProt P18901); assay: Displacement of [3H]SCH23390 from dopamine D1 receptor in CRL:CD(SD)BR-COBS rat striatum by scintillation spectrometry
[4] = Partition coefficient, log P of the compound; assay type: physicochemical; details: octanol/water
[5] = Cmax in NMRI mouse at 3 mg/kg, ip; assay type: ADME, organism-based; design: dose 3 mg/kg, route intraperitoneal; details: in vivo
How it was run: (§1)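 Mice received a single 3 mg/kg ip dose, and plasma concentrations were measured over time. […] Cmax, Tmax and T1/2 were taken from the plasma level profiles.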

[6] = Displacement of [3H]mesulergine from 5HT2C receptor in CRL:(HA) BR albino guinea pig cortex by scintillation spectrometry; design: species or system Cavia porcellus
How it was run: (§2)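 Radioligand displacement binding gave Ki (nM). Each value is the mean of three determinations, with SD within 10% of the mean.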

[7] = target: T1, 5-hydroxytryptamine receptor 1A (Rattus norvegicus, UniProt P19327); assay: Displacement of [3H]8OH-DPAT from 5HT1A receptor in rat CRL:CD(SD)BR-COBS hippocampus by scintillation spectrometry; assay type: tissue-based; how it was run: as §2
T1 sequence (P19327 whole entry): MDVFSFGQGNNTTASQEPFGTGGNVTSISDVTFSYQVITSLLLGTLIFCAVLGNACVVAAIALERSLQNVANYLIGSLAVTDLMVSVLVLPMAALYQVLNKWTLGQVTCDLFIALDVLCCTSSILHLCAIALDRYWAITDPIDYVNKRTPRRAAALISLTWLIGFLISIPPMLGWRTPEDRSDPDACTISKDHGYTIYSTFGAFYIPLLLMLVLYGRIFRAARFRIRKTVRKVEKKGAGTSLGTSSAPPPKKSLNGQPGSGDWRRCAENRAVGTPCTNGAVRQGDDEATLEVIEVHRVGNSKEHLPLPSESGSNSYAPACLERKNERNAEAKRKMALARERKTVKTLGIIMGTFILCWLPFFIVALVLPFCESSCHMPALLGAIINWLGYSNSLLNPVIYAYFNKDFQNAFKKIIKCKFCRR

[8] = target: Voltage-gated inwardly rectifying potassium channel KCNH2 (Homo sapiens, UniProt Q12809); assay: Binding affinity to human ERG expressed in HEK293 cells; assay type: cell-based
[9] = AUC (0 to 6 hrs) in NMRI mouse at 3 mg/kg, ip; assay type: ADME, organism-based; design: time < 6 hr, dose 3 mg/kg, route intraperitoneal; details: plasma; how it was run: as §1
[10] = Tmax in NMRI mouse at 3 mg/kg, ip; assay type: ADME, organism-based; design: dose 3 mg/kg, route intraperitoneal; details: in vivo; how it was run: as §1
Mus musculus [11] = assay: Antipsychotic activity in NMRI mouse assessed as reduction in spontaneous exploratory locomotor activity at 30 mg/kg, ip administered 30 mins prior to testing measured for 60 mins; assay type: functional; details: route intraperitoneal
[12] = Lipophilicity, log D at pH 7.4; assay type: physicochemical; details: buffer
[13] = target: 5-hydroxytryptamine receptor 2A (Rattus norvegicus, UniProt P14842); assay: Displacement of [3H]ketanserin from 5HT2A receptor in CRL:CD(SD)BR-COBS rat cortex by scintillation spectrometry
D(2) dopamine receptor = D(2) dopamine receptor (Rattus norvegicus, UniProt P61169); assay: Displacement of [3H]spiperone from dopamine D2 receptor in CRL:CD(SD)BR-COBS rat striatum by scintillation spectrometry
Mus musculus [14] = assay: Antipsychotic activity in NMRI mouse assessed as increase of MK-801-induced locomotor activity at 1 mg/kg, ip administered 30 mins prior to testing measured for 60 mins; assay type: functional, organism-based; design: dose 1 mg/kg
Mus musculus [15] = assay: Antipsychotic activity in NMRI mouse assessed as reduction in methamphetamine-induced locomotor activity at > 30 mg/kg, ip administered 30 mins prior to testing measured for 60 mins; assay type: functional; details: route intraperitoneal
Mus musculus [16] = assay: Antipsychotic activity in NMRI mouse assessed as reduction in spontaneous exploratory locomotor activity at 10 mg/kg, ip administered 30 mins prior to testing measured for 60 mins; assay type: functional; details: route intraperitoneal
Mus musculus [17] = assay: Antipsychotic activity in NMRI mouse assessed as increase of spontaneous exploratory locomotor activity at 1 mg/kg, ip administered 30 mins prior to testing measured for 60 mins; assay type: functional
Mus musculus [18] = assay: Antipsychotic activity in NMRI mouse assessed as increase of methamphetamine-induced locomotor activity at 0.3 mg/kg, ip administered 30 mins prior to testing measured for 60 mins; assay type: functional, organism-based; design: dose 0.3 mg/kg
Mus musculus [19] = assay: Antipsychotic activity in NMRI mouse assessed as reduction in MK-801-induced locomotor activity at 30 mg/kg, ip administered 30 mins prior to testing measured for 60 mins; assay type: functional; details: route intraperitoneal
[20] = Half life in NMRI mouse at 3 mg/kg, ip; assay type: ADME, organism-based; design: dose 3 mg/kg, route intraperitoneal; details: in vivo; how it was run: as §1
Mus musculus [21] = assay: Antipsychotic activity in NMRI mouse assessed as reduction in MK-801-induced locomotor activity at 10 mg/kg, ip administered 30 mins prior to testing measured for 60 mins; assay type: functional; details: route intraperitoneal
Mus musculus [22] = assay: Antipsychotic activity in ip dosed NMRI mouse assessed as reduction in methamphetamine-induced locomotor activity administered 30 mins prior to testing measured for 60 mins; assay type: functional
How it was run: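 Mice were made hyperactive by methamphetamine pretreatment, then dosed with the compound. Read-out was locomotor hypermotility. Doses ranged from 0.3 to 30 mg/kg.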

Chain of D(1A) dopamine receptor (P18901 whole entry): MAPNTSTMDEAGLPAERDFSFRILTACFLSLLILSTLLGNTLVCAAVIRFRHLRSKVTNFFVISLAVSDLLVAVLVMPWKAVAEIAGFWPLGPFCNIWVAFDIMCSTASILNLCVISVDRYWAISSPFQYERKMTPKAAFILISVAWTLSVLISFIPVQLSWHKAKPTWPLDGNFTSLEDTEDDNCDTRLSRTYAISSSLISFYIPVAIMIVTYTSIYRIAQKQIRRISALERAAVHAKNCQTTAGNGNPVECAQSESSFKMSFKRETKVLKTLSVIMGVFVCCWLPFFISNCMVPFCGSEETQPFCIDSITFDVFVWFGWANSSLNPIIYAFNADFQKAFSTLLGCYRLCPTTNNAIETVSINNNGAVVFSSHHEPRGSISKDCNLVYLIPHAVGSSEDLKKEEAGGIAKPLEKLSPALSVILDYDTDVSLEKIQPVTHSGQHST
Chain of Voltage-gated inwardly rectifying potassium channel KCNH2 (Q12809 whole entry): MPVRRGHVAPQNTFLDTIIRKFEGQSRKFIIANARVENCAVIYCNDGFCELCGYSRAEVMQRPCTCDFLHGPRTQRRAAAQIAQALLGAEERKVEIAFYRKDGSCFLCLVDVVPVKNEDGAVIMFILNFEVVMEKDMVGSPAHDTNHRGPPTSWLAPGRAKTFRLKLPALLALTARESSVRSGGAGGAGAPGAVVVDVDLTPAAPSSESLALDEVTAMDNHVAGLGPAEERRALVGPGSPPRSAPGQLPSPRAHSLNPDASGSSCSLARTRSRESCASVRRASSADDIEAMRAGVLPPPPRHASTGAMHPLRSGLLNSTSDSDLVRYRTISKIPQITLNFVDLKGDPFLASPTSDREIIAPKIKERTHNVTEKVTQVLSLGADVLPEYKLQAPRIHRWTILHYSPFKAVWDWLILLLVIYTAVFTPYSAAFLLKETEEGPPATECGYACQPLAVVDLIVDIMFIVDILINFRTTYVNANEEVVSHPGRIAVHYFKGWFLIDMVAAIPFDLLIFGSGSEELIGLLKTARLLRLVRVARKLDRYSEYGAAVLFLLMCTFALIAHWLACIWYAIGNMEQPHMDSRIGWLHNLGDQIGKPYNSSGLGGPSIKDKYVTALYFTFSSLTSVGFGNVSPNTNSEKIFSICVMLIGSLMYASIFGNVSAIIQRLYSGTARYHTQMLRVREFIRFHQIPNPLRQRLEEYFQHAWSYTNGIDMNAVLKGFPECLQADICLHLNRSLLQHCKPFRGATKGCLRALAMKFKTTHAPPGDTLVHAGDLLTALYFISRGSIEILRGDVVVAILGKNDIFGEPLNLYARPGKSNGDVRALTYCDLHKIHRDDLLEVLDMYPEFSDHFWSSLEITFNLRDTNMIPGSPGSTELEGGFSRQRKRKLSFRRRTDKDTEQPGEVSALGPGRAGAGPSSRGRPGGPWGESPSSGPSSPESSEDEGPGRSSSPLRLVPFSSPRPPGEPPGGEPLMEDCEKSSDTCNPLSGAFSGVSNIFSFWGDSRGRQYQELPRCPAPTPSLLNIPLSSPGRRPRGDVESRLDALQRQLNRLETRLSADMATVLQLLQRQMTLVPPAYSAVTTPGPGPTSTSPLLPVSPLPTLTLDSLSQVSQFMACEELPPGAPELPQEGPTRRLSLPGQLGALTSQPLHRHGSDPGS
Chain of 5-hydroxytryptamine receptor 2A (P14842 whole entry): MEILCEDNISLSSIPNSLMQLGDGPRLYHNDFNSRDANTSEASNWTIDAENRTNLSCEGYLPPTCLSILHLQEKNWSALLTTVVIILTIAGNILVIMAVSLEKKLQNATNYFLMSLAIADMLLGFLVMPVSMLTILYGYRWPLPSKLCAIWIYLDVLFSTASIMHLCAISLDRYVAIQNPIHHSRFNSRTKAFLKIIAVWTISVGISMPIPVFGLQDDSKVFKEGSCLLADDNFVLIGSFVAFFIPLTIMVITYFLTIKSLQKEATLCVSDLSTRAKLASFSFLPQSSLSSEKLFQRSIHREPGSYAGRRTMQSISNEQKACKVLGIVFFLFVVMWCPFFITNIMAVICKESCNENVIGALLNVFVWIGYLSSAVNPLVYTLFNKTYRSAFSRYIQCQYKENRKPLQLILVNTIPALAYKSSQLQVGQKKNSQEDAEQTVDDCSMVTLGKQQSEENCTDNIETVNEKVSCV
Chain of D(2) dopamine receptor (P61169 whole entry): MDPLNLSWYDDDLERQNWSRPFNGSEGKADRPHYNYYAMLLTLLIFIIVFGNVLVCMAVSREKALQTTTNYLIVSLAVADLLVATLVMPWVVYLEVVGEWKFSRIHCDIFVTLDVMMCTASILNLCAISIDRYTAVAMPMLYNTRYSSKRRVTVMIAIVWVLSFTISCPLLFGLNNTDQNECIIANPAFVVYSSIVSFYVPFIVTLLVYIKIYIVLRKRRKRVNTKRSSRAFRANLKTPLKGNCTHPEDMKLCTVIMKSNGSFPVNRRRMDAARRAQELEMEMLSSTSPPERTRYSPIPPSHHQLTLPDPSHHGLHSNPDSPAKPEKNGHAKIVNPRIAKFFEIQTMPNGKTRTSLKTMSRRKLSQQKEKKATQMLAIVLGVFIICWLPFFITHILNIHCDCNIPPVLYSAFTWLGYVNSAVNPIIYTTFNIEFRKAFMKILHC

O=C1CCc2ccc(OCCCCN3CCN(c4cccc(Cl)c4Cl)CC3)cc2N1 [ARIPIPRAZOLE]
Activity (Mus musculus [1]): Active
ED50 (Mus musculus [2]): 2.5 mg/kg
Activity (Mus musculus [3]): Active

c1ccc(N2CCN(CCCCCCN3CCN(c4ccccn4)CC3)CC2)nc1
Ki (D(1A) dopamine receptor): > 1000 nM
logP [4]: 3.39
Activity (Mus musculus [1]): Active
Cmax [5]: 26 ng/mL
Ki [6]: > 1000 nM
Ki [7]: 16 nM
Ki [8]: > 10000 nM
AUC(0-t) at 6 h [9]: 84 ng·h/mL
Tmax [10]: 60 min
Activity (Mus musculus [11]): 30 mg/kg
logD [12]: 1.33
Activity (Mus musculus [3]): Active
Ki [13]: 45 nM
Ki (D(2) dopamine receptor): 159 nM

c1ccc(N2CCN(CCCCCCN3CCN(c4ccnc5ccccc45)CC3)CC2)cc1
Ki (D(1A) dopamine receptor): > 1000 nM
logP [4]: 5.61
Ki [6]: > 1000 nM
Ki [7]: 49 nM
Ki [8]: 3800 nM
logD [12]: 3.1
Ki [13]: 34 nM
Ki (D(2) dopamine receptor): 41 nM

Cc1cccc(N2CCN(CCCCCCN3CCN(c4cccc(C)n4)CC3)CC2)c1
Ki (D(1A) dopamine receptor): > 1000 nM
logP [4]: 4.62
Activity (Mus musculus [1]): Active
Cmax [5]: 58 ng/mL
Ki [6]: 68 nM
Ki [7]: 11 nM
AUC(0-t) at 6 h [9]: 243 ng·h/mL
Tmax [10]: 120 min
logD [12]: 2.46
Activity (Mus musculus [3]): Active
Ki [13]: 6 nM
Ki (D(2) dopamine receptor): 33 nM
Activity (Mus musculus [14]): Active

c1ccc(N2CCN(CCCCCCN3CCN(c4ccccc4)CC3)CC2)cc1
Ki (D(1A) dopamine receptor): > 1000 nM
logP [4]: 3.83
Activity (Mus musculus [1]): Active
Cmax [5]: 71 ng/mL
Activity (Mus musculus [15]): >30 mg/kg
Ki [6]: > 1000 nM
Ki [7]: 3 nM
Ki [8]: 8000 nM
AUC(0-t) at 6 h [9]: 198 ng·h/mL
Tmax [10]: 30 min
logD [12]: 2.96
Activity (Mus musculus [16]): 10 mg/kg
Activity (Mus musculus [3]): Active
Ki [13]: 31 nM
Ki (D(2) dopamine receptor): 1 nM

COc1cccc(N2CCN(CCCCCCN3CCN(c4cccc(Cl)c4)CC3)CC2)c1
Ki (D(1A) dopamine receptor): > 1000 nM
logP [4]: 4.7
Ki [6]: 92 nM
Ki [7]: 1 nM
Ki [8]: 1200 nM
logD [12]: 3.89
Ki [13]: 7 nM
Ki (D(2) dopamine receptor): 4 nM

Cc1cccc(N2CCN(CCCCNC(=O)c3cc4ccccc4o3)CC2)c1
Ki (D(1A) dopamine receptor): 263 nM
Activity (Mus musculus [1]): Active
Cmax [5]: 155 ng/mL
Ki [6]: 206 nM
AUC(0-t) at 6 h [9]: 128 ng·h/mL
Tmax [10]: 30 min
Activity (Mus musculus [3]): Active
Ki (D(2) dopamine receptor): 4.5 nM

Cc1cccc(N2CCN(CCCCCCN3CCN(c4ccccn4)CC3)CC2)c1
Ki (D(1A) dopamine receptor): > 1000 nM
logP [4]: 4.23
Activity (Mus musculus [1]): Active
Ki [6]: 150 nM
Activity (Mus musculus [17]): inactive
Ki [7]: 2 nM
Activity (Mus musculus [18]): Active
Ki [8]: 8700 nM
logD [12]: 2.72
Activity (Mus musculus [3]): Active
Ki [13]: 10 nM
Ki (D(2) dopamine receptor): 44 nM

Clc1cccc(N2CCN(CCCCCCN3CCN(c4cccc(Cl)c4)CC3)CC2)c1
Ki (D(1A) dopamine receptor): > 1000 nM
logP [4]: 5.35
Ki [6]: 504 nM
Ki [7]: 16 nM
Ki [8]: 300 nM
logD [12]: 4.58
Ki [13]: 98 nM
Ki (D(2) dopamine receptor): 11 nM

COc1cccc(N2CCN(CCCCCCN3CCN(c4cccc(OC)c4)CC3)CC2)c1
Ki (D(1A) dopamine receptor): > 1000 nM
logP [4]: 4.19
Ki [6]: 303 nM
Ki [7]: 8 nM
Ki [8]: 2400 nM
logD [12]: 3.25
Ki [13]: 28 nM
Ki (D(2) dopamine receptor): 27 nM

c1ccc(N2CCN(CCCCCCN3CCN(c4ccccn4)CC3)CC2)cc1
Ki (D(1A) dopamine receptor): > 1000 nM
Activity (Mus musculus [19]): 30 mg/kg
logP [4]: 3.61
Activity (Mus musculus [1]): Active
Cmax [5]: 50 ng/mL
Ki [6]: > 1000 nM
Ki [7]: 30 nM
Ki [8]: 13000 nM
AUC(0-t) at 6 h [9]: 58 ng·h/mL
Tmax [10]: 60 min
logD [12]: 2.14
Activity (Mus musculus [16]): 10 mg/kg
Activity (Mus musculus [3]): Active
Ki [13]: 39 nM
Ki (D(2) dopamine receptor): 34 nM

Cc1cccc(N2CCN(CCCCCCN3CCN(c4ccnc5ccccc45)CC3)CC2)c1
logP [4]: 6.23
Ki [8]: 900 nM
logD [12]: 3.67

O=C(CCCN1CCC(O)(c2ccc(Cl)cc2)CC1)c1ccc(F)cc1 [HALOPERIDOL]
Activity (Mus musculus [1]): Active
ED50 (Mus musculus [2]): 0.08 mg/kg
Activity (Mus musculus [3]): Active

Cc1cccc(N2CCN(CCCCCCN3CCN(c4ccccc4)CC3)CC2)n1
half-life [20]: 150 min
Ki (D(1A) dopamine receptor): > 1000 nM
logP [4]: 3.99
Activity (Mus musculus [1]): Active
Cmax [5]: 121 ng/mL
Ki [6]: 309 nM
Activity (Mus musculus [21]): 10 mg/kg
Ki [7]: 8 nM
AUC(0-t) at 6 h [9]: 362 ng·h/mL
Tmax [10]: 18 min
Activity (Mus musculus [11]): 30 mg/kg
logD [12]: 1.89
Activity (Mus musculus [3]): Active
Ki [13]: 25 nM
Ki (D(2) dopamine receptor): 24 nM

CN1CCN(C2=Nc3cc(Cl)ccc3Nc3ccccc32)CC1 [CLOZAPINE]
Activity (Mus musculus [1]): Active
ED50 (Mus musculus [22]): 2.5 mg/kg
ED50 (Mus musculus [2]): 2.4 mg/kg
Activity (Mus musculus [3]): Active

Cc1cccc(N2CCN(CCCCCCN3CCN(c4ccccc4)CC3)CC2)c1
Ki (D(1A) dopamine receptor): > 1000 nM
logP [4]: 4.45
Activity (Mus musculus [1]): Active
Cmax [5]: 41 ng/mL
Ki [6]: 182 nM
Ki [7]: 19 nM
Ki [8]: 3800 nM
AUC(0-t) at 6 h [9]: 147 ng·h/mL
Tmax [10]: 30 min
Activity (Mus musculus [11]): 30 mg/kg
logD [12]: 3.53
Activity (Mus musculus [3]): Active
Ki [13]: 10 nM
Ki (D(2) dopamine receptor): 20 nM

Cc1cccc(N2CCN(CCCCCCN3CCN(c4cccc(C)c4)CC3)CC2)c1
Ki (D(1A) dopamine receptor): > 1000 nM
logP [4]: 5
Ki [6]: 120 nM
Ki [7]: 48 nM
Ki [8]: 2200 nM
logD [12]: 4.03
Ki [13]: 20 nM
Ki (D(2) dopamine receptor): 70 nM
